Assay results from different studies.
Compare with care: the assays were run in different laboratories.
HTR2B: 5-hydroxytryptamine receptor 2B (HTR2B, Homo sapiens, UniProt P41595)
HTR2C: 5-hydroxytryptamine receptor 2C (HTR2C, Homo sapiens, UniProt P28335)

Structure (SMILES)	target	test	setting	endpoint	value
COc1cc2c3c(c1OC)-c1c(OC)ccc(Br)c1CC3N(C)CC2 (stereo not drawn)	HTR2B	ligand displacement, radioligand	10 µM	inhibition	88%
CC[C@H](C)[C@H](NC(=O)[C@H](CO)NC(=O)[C@H](Cc1ccc(O)cc1)NC(=O)[C@H](CC(=O)O)NC(=O)[C@H](CO)NC(=O)[C@@H](NC(=O)[C@H](Cc1ccccc1)NC(=O)[C@@H](NC(=O)CNC(=O)[C@H](CCC(=O)O)NC(=O)CCNC(=O)C1(c2ccc(Cl)cc2)CCOCC1)[C@@H](C)O)[C@@H](C)CC)C(=O)N[C@@H](C)C(=O)N[C@@H](CCSC)C(=O)N[C@@H](CC(=O)O)C(=O)N[C@@H](CCCCN)C(=O)N[C@H](C(=O)N[C@@H](Cc1c[nH]cn1)C(=O)N[C@@H](CCC(N)=O)C(=O)N[C@@H](CCC(N)=O)C(=O)N[C@@H](CC(=O)O)C(=O)N[C@@H](Cc1ccccc1)C(=O)N[C@H](C(=O)N[C@@H](CC(N)=O)C(=O)N[C@@H](Cc1c[nH]c2ccccc12)C(=O)N[C@@H](CC(C)C)C(=O)N[C@@H](CC(C)C)C(=O)N[C@@H](C)C(=O)N[C@@H](CCC(N)=O)C(=O)NCC(=O)N1CCC[C@H]1C(=O)N[C@@H](CO)C(=O)N[C@@H](CO)C(=O)NCC(=O)N[C@@H](C)C(=O)N1CCC[C@H]1C(=O)N1CCC[C@H]1C(=O)N1CCC[C@H]1C(=O)N[C@@H](CO)C(=O)N[C@@H](CCCCN)C(N)=O)C(C)C)[C@@H](C)CC	Glucagon receptor (Mus musculus, UniProt Q61606)	cAMP, agonist	–	Emax	< 20%
CN1CCC[C@H]1c1cccnc1	HTR2C	ligand displacement	50 µM	inhibition	-24.7%
CC(C)CC(=O)OC[C@H]1O[C@@](C#N)(c2ccc3c(N)ncnn23)[C@H](O)[C@@H]1O	Prostaglandin G/H synthase 1 (PTGS1, Homo sapiens, UniProt P23219)	enzyme activity, inhibitor	20 µM	inhibition	6%
COc1cc2c3c(c1OC)-c1c(OC)ccc(Cl)c1CC3N(C)CC2 (racemic)	HTR2B	ligand displacement, radioligand	10 µM	inhibition	87%
COc1cc(C(F)(F)F)c(OC)cc1C1CCCNC1 (stereo not drawn)	HTR2C	calcium signal, agonist	–	Emax	31%
CCOC(=O)Cc1c2c3c(cc(OC)c(OC)c3c3cc(OC)c(OC)cc13)CCN2C	HTR2B	ligand displacement, radioligand	10 µM	inhibition	43%
[2H]c1c([2H])c([C@]2([2H])CCCN2C(=O)C(C)(C)Oc2ccc3cn[nH]c3c2)c([2H])c([2H])c1C([2H])([2H])[2H]	Serine/threonine-protein kinase Nek6 (NEK6, Homo sapiens, UniProt Q9HC98)	binding, competition with immobilised ligand	1 µM	remaining binding	100%
COc1cc2c3c(c1OC)-c1c(OC)ccc(O)c1CC3N(C)CC2 (stereo not drawn)	HTR2C	ligand displacement, radioligand	10 µM	inhibition	60%
c1cncc([C@@H]2CCCN2)c1	HTR2B	ligand displacement	50 µM	inhibition	-2.22%
Nc1ncnc2c1ncn2[C@@H]1O[C@H](C[C@@H](N)CC[C@H](N)C(=O)O)[C@@H](O)[C@H]1O	mRNA cap guanine-N(7) methyltransferase (RNMT, Homo sapiens, UniProt O43148)	enzyme activity, inhibitor	3.125 µM	inhibition	40.9%
CCCC(NCCc1cc(OC)c(C#N)cc1OC)c1ccccc1O (stereo not drawn)	HTR2C	calcium signal, agonist	–	Emax	56%
